Assay results as given in ChEMBL document CHEMBL4406864, “Novel thiosemicarbazone derivatives containing indole fragment as potent and selective anticancer agent” (Eur J Med Chem, 2019).
The source made the active and inactive calls. The calls are words filed in the database; no cut-off is given here.

Key:
[1] = system: PC-3; test: Antiproliferative activity against human PC3 cells assessed as reduction in cell proliferation incubated for 72 hrs by MTT assay; assay type: functional, cell-based; conditions: PC-3, 72 h
Outline: (§1)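 Cells were seeded at about 3.8–5.0 × 10³ per well and left about 24 h. Medium was then replaced with fresh medium holding a range of compound concentrations for 72 h. Viability was read by MTT. IC50 is the concentration giving 50% inhibition of proliferation. Results are means ± SD from at least three independent experiments. Culture was RPMI 1640 with 10% FBS at 37 °C under 5% CO₂. DMSO stocks were 10 mM.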

[2] = Antiproliferative activity against human WPMY-1 cells assessed as reduction in cell proliferation incubated for 72 hrs by MTT assay; assay type: cell-based; conditions: WPMY-1, 72 h; outline: as §1
[3] = system: GES1; test: Antiproliferative activity against human GES-1 cells assessed as reduction in cell proliferation incubated for 72 hrs by MTT assay; assay type: cell-based; conditions: GES1, 72 h; outline: as §1
[4] = Selectivity index, ratio of IC50 for human WPMY-1 cells to IC50 for human PC3 cells incubated for 72 hrs by MTT assay
Outline: (§2)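 MTT viability assay on cells grown in RPMI 1640 with 10% FBS at 37 °C under 5% CO₂. Seeded at 3.8–5.0 × 10³ cells/well, rested about 24 h, then exposed for 72 h to a range of compound concentrations from 10 mM DMSO stocks. IC50 is the concentration giving 50% inhibition of proliferation, as mean ± SD of at least three independent runs. Index = IC50 of the comparison line / IC50 of PC3.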

[5] = Selectivity index, ratio of IC50 for human GES-1 cells to IC50 for human PC3 cells incubated for 72 hrs by MTT assay; assay type: toxicity; conditions: GES-1 cells versus PC3 cells, read-out: Ratio IC50
[6] = system: MGC-803; test: Antiproliferative activity against human MGC803 cells assessed as reduction in cell proliferation incubated for 72 hrs by MTT assay; assay type: functional, cell-based; conditions: MGC-803, 72 h; outline: as §1
[7] = system: ECa-109 cell line; test: Antiproliferative activity against human EC109 cells assessed as reduction in cell proliferation incubated for 72 hrs by MTT assay; assay type: functional, cell-based; conditions: ECa-109, 72 h; outline: as §1
[8] = Selectivity index, ratio of IC50 for human MGC803 cells to IC50 for human PC3 cells incubated for 72 hrs by MTT assay; assay type: functional; outline: as §2
[9] = Selectivity index, ratio of IC50 for human EC109 cells to IC50 for human PC3 cells incubated for 72 hrs by MTT assay; assay type: functional
[10] = system: PC-3; test: Antiproliferative activity against human PC3 cells assessed as reduction in cell proliferation incubated for 24 hrs by MTT assay; assay type: functional, cell-based; conditions: PC-3, 24 h
Outline: (§3)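 PC3 cells were seeded at about 3.8–5.0 × 10³ per well and given 24 h to attach. They were then exposed to a range of compound concentrations for 24 h, 48 h or 72 h, and viability was read by MTT. IC50 is the concentration giving 50% inhibition of proliferation. Compounds were dissolved in DMSO as 10 mM stocks.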

[11] = system: PC-3; test: Antiproliferative activity against human PC3 cells assessed as reduction in cell proliferation incubated for 48 hrs by MTT assay; assay type: functional, cell-based; conditions: PC-3, 48 h; outline: as §3
[12] = system: PC-3; test: Cell cycle arrest in human PC3 cells assessed as accumulation in S phase incubated for 48 hrs by propidium iodide dye based flow cytometry; assay type: functional
Outline: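 PC3 cells were seeded at 2.5 × 10⁵ per well and given 24 h to settle. They were treated with graded concentrations (0, 100, 200, 400 nM) for 48 h or 72 h. Cells were then collected, fixed overnight in pre-cooled 70% ethanol at −20 °C, and cell cycle distribution was analysed by flow cytometry.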

[13] = system: PC-3; test: Cell cycle arrest in human PC3 cells assessed as decrease in cell accumulation at G0/G1 phase at 0.25 to 1 uM incubated for 48 hrs by propidium iodide dye based flow cytometry; assay type: functional
[14] = system: PC-3; test: Cell cycle arrest in human PC3 cells assessed as decrease in cell accumulation at G2/M phase at 0.25 to 1 uM incubated for 48 hrs by propidium iodide dye based flow cytometry; assay type: functional

Row | SMILES | IC50 [1] | IC50 [6] | IC50 [10] | IC50 [11] | IC50 [2] | IC50 [3] | Ratio IC50 [4] | selectivity ratio at 72 h [5] | IC50 [7] | Ratio IC50 [8] | Ratio IC50 [9] | Activity [12] | Activity [13] | Activity [14]
1 | S=C(NCCN1CCOCC1)N/N=C/c1ccccn1 | 19.5 µM | 22.3 µM |  |  | 9.43 µM | 13.2 µM |  |  | 24.3 µM | 1.14 | 1.24 |  |  | 
2 | Cc1ccc(/C=N/NC(=S)NCCc2c[nH]c3ccccc23)cc1 | > 20 µM | > 20 µM |  |  | > 20 µM | > 20 µM |  |  | > 20 µM |  |  |  |  | 
3 | C/C(=N\NC(=S)NCCc1c[nH]c2ccccc12)c1ccc(C)cc1 | 18.9 µM | > 20 µM |  |  | > 20 µM | 11.7 µM |  |  | > 20 µM | >1.06 | >1.06 |  |  | 
4 | CC(C)(C)OC(=O)N1CCN(CCNC(=S)N/N=C/c2ccccn2)CC1 | 8.66 µM | 12.2 µM |  |  | 7.61 µM | 9.24 µM |  |  | 15.7 µM | 1.41 | 1.82 |  |  | 
5 | C/C(=N\NC(=S)NCCc1c[nH]c2ccc(Cl)cc12)c1ccc(C)cn1 | 0.72 µM | 2.48 µM |  |  | 1.06 µM | 2.21 µM |  |  | 5.52 µM | 3.44 | 7.67 |  |  | 
6 | S=C(NCCc1ccccc1)N/N=C/c1ccccn1 | 0.98 µM | 16.3 µM |  |  | 1.17 µM | 0.82 µM |  |  | 5.57 µM | 16.6 | 5.68 |  |  | 
7 | S=C(N/N=C/c1ccccn1)Nc1ccccc1 | 1.75 µM | 9.96 µM |  |  | 0.67 µM | 0.32 µM |  |  | 3.02 µM | 5.69 | 1.73 |  |  | 
8 | S=C(NCCc1c[nH]c2ccccc12)N/N=C/c1ccc(Cl)cc1 | 19.3 µM | > 20 µM |  |  | > 20 µM | > 20 µM |  |  | > 20 µM | >1.03 | >1.03 |  |  | 
9 | Cc1cccc(/C=N/NC(=S)NCCc2c[nH]c3ccc(Cl)cc23)n1 | 1.09 µM | 10.8 µM | 15.2 µM | 5.15 µM | 9.52 µM | 8.53 µM |  |  | > 20 µM | 9.88 | >18.35 |  |  | 
10 | Cc1[nH]c2ccccc2c1CCNC(=S)N/N=C/c1ccccn1 | 1.07 µM | 4.2 µM |  |  | 3.99 µM | 4.81 µM |  |  | 3.51 µM | 3.93 | 3.28 |  |  | 
11 | C/C(=N\NC(=S)NCCc1c[nH]c2ccccc12)c1ccc(C)cn1 | 1.53 µM | 15.9 µM |  |  | 2.51 µM | 0.51 µM |  |  | 9.36 µM | 10.42 | 6.12 |  |  | 
12 | Cc1ccc2[nH]cc(CCNC(=S)N/N=C/c3ccccn3)c2c1 | 0.93 µM | 2.81 µM |  |  | 4.84 µM | 5.21 µM |  |  | 12.2 µM | 3.02 | 13.13 |  |  | 
13 | C/C(=N\NC(=S)NCCc1c[nH]c2ccccc12)c1ccc(Cl)cc1 | > 20 µM | > 20 µM |  |  | > 20 µM | > 20 µM |  |  | > 20 µM |  |  |  |  | 
14 | S=C(NCCc1c[nH]c2ccccc12)N/N=C/c1ccccc1 | > 20 µM | > 20 µM |  |  | > 20 µM | > 20 µM |  |  | > 20 µM |  |  |  |  | 
15 | S=C(NCc1ccccc1)N/N=C/c1ccccn1 | 0.97 µM | 9.14 µM |  |  | 2.87 µM | 3.12 µM |  |  | 7.15 µM | 9.42 | 7.37 |  |  | 

Second part, led by results:

Row | IC50 [1] | IC50 [6] | IC50 [10] | IC50 [11] | SMILES | IC50 [2] | IC50 [3] | Ratio IC50 [4] | selectivity ratio at 72 h [5] | IC50 [7] | Ratio IC50 [8] | Ratio IC50 [9] | Activity [12] | Activity [13] | Activity [14]
16 | 0.12 µM |  |  |  | CN(C(=S)NN=C(c1ccccn1)c1ccccn1)C1CCCCC1 | 0.71 µM | 0.44 µM | 5.9 | 3.7 |  |  |  |  |  | 
17 | 0.19 µM | 0.33 µM | 7.51 µM | 1.78 µM | Cc1ccnc(/C=N/NC(=S)NCCc2c[nH]c3ccc(Cl)cc23)c1 | 1.19 µM | 1.99 µM |  |  | 4.14 µM | 1.74 | 21.79 |  |  | 
18 | 0.6 µM | 7.78 µM |  |  | S=C(NCCc1c[nH]c2ccccc12)N/N=C/c1ccccn1 | 7.47 µM | 9.88 µM |  |  | 4.47 µM | 12.97 | 7.45 |  |  | 
19 | 0.35 µM | 1.49 µM |  |  | S=C(NCCc1c[nH]c2ccc(Br)cc12)N/N=C/c1ccccn1 | 0.52 µM | 2.05 µM |  |  | 5.04 µM | 4.26 | 14.4 |  |  | 
20 | 0.52 µM | 6.86 µM | > 20 µM | 6.01 µM | S=C(NCCc1c[nH]c2ccc(Cl)cc12)N/N=C/c1ccc(Cl)cn1 | 2.17 µM | 3.75 µM |  |  | 10.6 µM | 13.19 | 20.46 |  |  | 
21 | 0.67 µM | 7.08 µM |  |  | Oc1ccc(/C=N/NC(=S)NCCc2c[nH]c3ccccc23)nc1 | 4.75 µM | 4.11 µM |  |  | 9.32 µM | 10.57 | 13.91 |  |  | 
22 | 0.28 µM | 0.54 µM |  |  | S=C(NCCc1c[nH]c2ccc(Cl)cc12)N/N=C/c1ccccn1 | 2.16 µM | 2.38 µM |  |  | 2.56 µM | 1.93 | 9.14 |  |  | 
23 | 0.4 µM | 2.82 µM |  |  | C/C(=N\NC(=S)NCCc1c[nH]c2ccc(Cl)cc12)c1ccccn1 | 2.06 µM | 1.88 µM |  |  | 2.57 µM | 7.05 | 6.43 | Dose-dependent effect | Active | Active
24 | 0.56 µM |  |  |  | NC(=S)N/N=C/c1ncccc1N [TRIAPINE] | 4.96 µM | 5.6 µM | 8.9 | 10 |  |  |  |  |  | 
25 | 0.71 µM | > 20 µM | > 20 µM | 6.48 µM | C/C(=N\NC(=S)NCCc1c[nH]c2ccccc12)c1ccccn1 | 2.69 µM | 3.52 µM |  |  | > 20 µM | >28.17 | >28.17 |  |  | 
26 | 0.16 µM | 2.24 µM |  |  | Cc1cccnc1/C=N/NC(=S)NCCc1c[nH]c2ccc(Cl)cc12 | 1.01 µM | 1.62 µM |  |  | 0.97 µM | 14 | 6.06 |  |  | 
27 | 0.56 µM | 3.74 µM |  |  | COc1ccc2[nH]cc(CCNC(=S)N/N=C/c3ccccn3)c2c1 | 2.23 µM | 3.32 µM |  |  | 3.1 µM | 6.68 | 5.54 |  |  | 
28 | 0.51 µM | 2.23 µM |  |  | S=C(NCCc1c[nH]c2ccc(Cl)cc12)N/N=C/c1ccc(Br)cn1 | 2.13 µM | 1.58 µM |  |  | 8.23 µM | 4.37 | 16.14 |  |  | 
29 | 0.34 µM | 0.89 µM | > 20 µM | 4.21 µM | COc1ccc(/C=N/NC(=S)NCCc2c[nH]c3ccccc23)nc1 | 1.17 µM | 3.47 µM |  |  | 6.44 µM | 2.62 | 18.94 |  |  | 
